Test results reported in the RNAGym collection of RNA variant scans (doi:10.1101/gad.245936.114).
Variants at the floor of the assay were thinned out.

B1: tRNA (parent)
chain: CUCUCGGUAGCCAAGUUGGUUUAAGGCGCAAGACUUUAAUUUAUCACUACGAAAUCUUGAGAUCGGGCGUUCGACUCGCCCCCGGGAGAUUUUUUCCUCGAGCAA

Variants of: B1
Assay: nonsense suppression (GFP-seq) (ratio to wild type); higher = more function; SUP4oc tRNA, yeast GFP reporter sort-seq
In short: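 To measure nonsense suppression, tRNA variants from a library carrying ~3% random mutations were integrated into the yeast genome alongside RFP and a GFP ochre reporter under galactose control. Growth took place in raffinose/galactose medium supplemented with 80 mg/L adenine, followed by sorting into GFP/RFP bins and Illumina sequencing of each bin (phred ≥30). For each variant with ≥100 reads and ≥30 cells, the bin median GFP/RFP values were weighted by its estimated cell share per bin and referenced to the unmutated parent tRNA.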

| Variant | nonsense suppression |
| --- | --- |
| CUCUCGGUAGCCAAGUUGGUUUACGGCGCAAGACUUUAAUUUAUCACUACGAAAUCUUGAGAUCGGGCGUUCGCCUCGCCCCCGGGAGAUUUUUUCCUCGAGCAA | 0.0915 |
| CUCUCGGUAGCCAAGUUGGUUUACGGCGCAAGACUUUAAUUUAUCACUACGAAAUCUUGAGAUGGGGCGUUCGACUCGCCCCCGGGAGAUUUUUUCCUCGAGCAA | ≤ 0.026 |
| CUCUCGGUAGCCAAGUUGGUUUACGGCACAAGACUUUAAUUUAUCACUACGAAAUCUUGAGAUCGGGCGUUCGACUCGCCCCCGGGAGAUUUUUUCCUCGAGCAA | 0.952 |
| CUCUCGGUAGCCAAGUUGGUUUACGGCCCAAGACUUUAAUUUAUCACUACGAAAUCUUGAGAUCGGGCGUUCGACUCGCCCCCGGGAGAUUUUUUCCUCGAGCAA | 0.201 |
| CUCUCGGUAGCCAAGUUGGUUUACGGCGUAAGACUUUAAUUUAUCACUACGAAAUCUUGAGAUCGGGCGUUCGACUCGCCCCCGGGAGAUUUUUUCCUCGAGCAA | 0.751 |
| CUCUCGGUAGCCAAGUUGGUUUACGGCGCAAGACUUUAAUUUAUCACUACGAAAUCUUGAGAUCGGGCGUUGGACUCGCCCCCGGGAGAUUUUUUCCUCGAGCAA | 0.0618 |
| CUCUCGGUAGCCAAGUUGGUUUACGGCGCAAGACUUUAAUUUAUCACUACGAAAUCUUGAGAUCGGGCGUUUGACUCGCCCCCGGGAGAUUUUUUCCUCGAGCAA | 0.0288 |
| CUCUCGGUAGCCAAGUUGGUUUACGGCGCAAGACUUUAAUUUAUCACUACGAAAUCUUGAGAUCGGGCGUUCGACUCUCCCCCGGGAGAUUUUUUCCUCGAGCAA | 0.0343 |
| CUCUCGGUAGCCAAGUUGGUUUACGGCGCAAGACUUUAAUUUAUCACUACGAAAUCUUGAGAUCGGGCGUUCGACUCACCCCCGGGAGAUUUUUUCCUCGAGCAA | 0.112 |
| CUCUCGGUAGCCAAGUUGGUUUACGGCGCAAGACUUUAAUUUAUCACUACGAAAUCUUGAGAUCGGGCGUUCGACUCGCCCCCGGGGGAUUUUUUCCUCGAGCAA | 0.479 |
| CUCUCGGUAGCCAAGUUGGUUUACGGCGCAAGACUUUAAUUUAUCACUACGAAAUCUUGAGAUCGGGCGUUCGACUCGCCCCCGGGUGAUUUUUUCCUCGAGCAA | 0.0833 |
| CUCUCGGUAGCCAAGUUGGUUUACGGCGCAAGACUUUAAUUUAUCACUACGAAAUCAUGAGAUCGGGCGUUCGACUCGCCCCCGGGAGAUUUUUUCCUCGAGCAA | 0.0454 |
| CUCUCGGUAGCCAAGUUGGUUUACGGCGCAAGACUUUAAUUUAUCACUACGAAAUCUUGAGAUCGGGCGUUCGACUCGCCCCUGGGAGAUUUUUUCCUCGAGCAA | 0.383 |
| CUCUCGGUAGCCAAGUUGGUUUACGGCGCAAGACUUUAAUUUAUCACUACGAAAUCUUGAGAUCGGCCGUUCGACUCGCCCCCUGGAGAUUUUUUCCUCGAGCAA | ≤ 0.026 |
| CUCUCGGUAGCCAAGUUGGUUUACGGCGCUAGACUUUAAUUUAUCACUACGAAAUCUUGAGAUCGGGCGUUCGACUCGCCCCCGGGAGAUUUUUUCCUCGAGCAA | 0.11 |
| CUCUCGGUAGCCAAGUUGGUUUACGGCGCAAGACUUUAAUUUAUCACUACGAAAUCUCGAGAUCGGGCGUUCGACUCGCCCCCGGGAGAUUUUUUCCUCGAGCAA | 0.034 |
| CUCUCGGUAGCCAAGUUGGUUUACGGCGCAAGACUUUAAUUUAUCACUACGAAAUCUUGUGAACGGGCGUUCGACUCGCCCCCGGGAGAUUUUUUCCUCGAGCAA | 0.112 |
| CUCUCGGUAGCCAAGUUGGUUUACGGCGCAAGACUUUAAUUUAUCACUACGAAAUCUUGAGAUCGGGUGUUCGACUCGCCCCCGGGAGAUUUUUUCCUCGAGCAA | 0.765 |
| CUCUCGGUAGCCAAGUUGGUUUACGGCGCAAUACUUUAAUUUAUCACUACGAAAUCUUGAGAUCGGGCGUUCGACUCGCCCCCGGGAGAUUUUUUCCUCGAGCAA | 0.043 |
| CUCUCGGUAGCCAAGUUGGUUUACGGCGCAAGACUUUAAUUUAUCACUACGAAAUCUUGAGAUCGGGCGUACGACUCCCACCCGGGUGAUUUUUUCCUCGAGCAA | ≤ 0.026 |
| CUCUCGGUAGCCAAGUUGGUUUACGGCGCAAGACUUUAAUUUAUCACUACGAAAUCUUGAGAUCGGGCGUACGACUCCCACCCGGGGGAUUUUUUCCUCGAGCAA | ≤ 0.026 |
| CUCUCGGUAGCCAAGUUGGUUUACGGCGCAAGACUUUAAUUUAUCACUACGAAAUCUUGAGAUCGGGCGUUCGACUCGUCCCCGGGAGAUUUUUUCCUCGAGCAA | 0.209 |
| CUCUCGGUAGCCAAGUUGGUUUACGGCGCAAGACUUUAAUUUAUCACUACGAAACCUUGAGAUCGGGCGUUCGACUCGCCCCCGGGAGAUUUUUUCCUCGAGCAA | 0.365 |
| CUCUCGGUAGCCAAGUUGGUUUACGGCGCAAGACUUUAAUUUAUCACUACGAAGUCUUGAGAUCGGGCGUUCGACUCGCCCCCGGGAGAUUUUUUCCUCGAGCAA | 0.0609 |
| CUCUCGGUAGCCAAGUUGGUUUACGGCGCAAGACUUUAAUUUAUCACUACGAACUCUUGAGAUCGGGCGUUCGACUCGCCCCCGGGAGAUUUUUUCCUCGAGCAA | 0.198 |
| CUCUCGGUAGCCAAGUUGGUUUACUGCGCAAGACUUUAAUUUAUCACUACGAAAUCUUGAGAUCGGGCGUUCGACUCGCCCCCGGGAGAUUUUUUCCUCGAGCAA | ≤ 0.026 |
| CUCUCGGUAGCCAAGUUGGUUUACCGCGCAAGACUUUAAUUUAUCACUACGAAAUCUUGAGUUCGGGCGUUCGACUCGCCCCCGGGAGAUUUUUUCCUCGAGCAA | ≤ 0.026 |

| Variant | nonsense suppression |
| --- | --- |
| CUCUCGGUAGCCAAGUUGGUUUACGUCGCAAGACUUUAAUUUAUCACUACGAAAUCUUGAGAUCGGGCGUUCGACUCGCCCCCGGGAGAUUUUUUCCUCGAGCAA | 0.038 |
| CUCUCGGUAGCCAAGUUGGUUUACGGCGCAAGACUUUAAUUUAUCACUACGAAAUCUUGAGAUCGGGCGUUCGACCCGCCCCCGGGAGAUUUUUUCCUCGAGCAA | 0.88 |
| CUCUCGGUAGCCAAGUUGGUUUACGGCGCAAGACUUUAAUUUAUCACUACGAAAUCUUGAGAUCGGGCGUUUGACUCGCCCCCAGGAGAUUUUUUCCUCGAGCAA | ≤ 0.026 |
| CUCUCGGUAGCCAAGUUGGUUUACGGCGCAAGACUUUAAUUUAUCACUACGAAAUCUUGAGAUCAGGCGUUCGACUCGCCCCCGGGAGAUUUUUUCCUCGAGCAA | 0.0366 |
| CUCUCGGUAGCCAAGUUGGUUUACGGCGCAAGACUUUAAUUUAUCACUACGAAAUCUUGAGAUCUGGCGUUCGACUCGCCCCCGGGAGAUUUUUUCCUCGAGCAA | 0.0266 |
| CUCUCGGUAGCCAAGUUGGUUUACGGCGCAAGACUUUAAUUUAUCACUACGAAAUCUUGCGAUCGGGCGUUCGACUCGCCCCCGGGAGAUUUUUUCCUCGAGCAA | 0.0269 |
| CUCUCGGUAGCCAAGUUGGUUUACGGCGCAAGACUUUAAUUUAUCACUACGAAAUCUUGUGAUCGGGCGUUCGACUCGCCCCCGGGAGAUUUUUUCCUCGAGCAA | 1.07 |
| CUCUCGGUAGCCAAGUUGGUUUACGGCGCAAGACUUUAAUUUAUCACUACGAAAUCUUGGGAUCGGGCGUUCGACUCGCCCCCGGGAGAUUUUUUCCUCGAGCAA | 0.258 |
| CUCUCGGUAGCCAAGUUGGUUUACGGCGCAAGACUUUAAUUUAUCACUACGAAAUCUUGAGAUCGGGCGUUCGACUCGCCCCCAGGAGAUUUUUUCCUCGAGCAA | 0.478 |
| CUCUCGGUAGCCAAGUUGGUUUACGGCGCAAGACUUUAAUUUAUCACUACGAAAUCUUGAGAUCGGGCGUUCGACUCGCCCCCGUGAGAUUUUUUCCUCGAGCAA | 0.258 |
| CUCUCGGUAGCCAAGUUGGUUUACGGCGCAAGACUUUAAUUUAUCACUACGAAAUCUUGAGAUCGGUCGUUCGACUCGCCCCCGGGAGAUUUUUUCCUCGAGCAA | 0.0289 |
| CUCUCGGUAGCCAAGUUGGUUUACGGCGCAAGACUUUAAUUUAUCACUACGAAAUCUUGAGAUCGGGCGUUCGACUCGCCCCCGGGAAAUUUUUUCCUCGAGCAA | 0.0453 |
| CUCUCGGUAGCCAAGUUGGUUUACGGCGCAAGACUUUAAUUUAUCACUACGAAAUCUUGAGACCGGGCGUUCGACUCGCCCCCGGGAGAUUUUUUCCUCGAGCAA | 0.205 |
| CUCUCGGUAGCCAAGUUGGUUUACGGCGCAAGACUUUAAUUUAUCACUACGAAAUCUUGAGAGCGGGCGUUCGACUCGCCCCCGGGAGAUUUUUUCCUCGAGCAA | 0.133 |
| CUCUCGGUAGCCAAGUUGGUUUACGGCGCAAGACUUUAAUUUAUCACUACGAAAUCUUGAGAACGGGCGUUCGACUCGCCCCCGGGAGAUUUUUUCCUCGAGCAA | 0.636 |
| CUCUCGGUAGCCAAGUUGGUUUACGGCGCAAGACUUUAAUUUAUCACUACGAAAUCUUGAGAUCGGGCGUCCGACUCGCCCCCGGGAGAUUUUUUCCUCGAGCAA | 0.0704 |
| CUCUCGGUAGCCAAGUUGGUUUACGGCGCAAGACUUUAAUUUAUCACUACGAAAUCUUGAGAUCGGGCUUUCGACUCGCCCCCGGGAGAUUUUUUCCUCGAGCAA | ≤ 0.026 |
| CUCUCGGUAGCCAAGUUGGUUUACGGCGCAAGACUUUAAUUUAUCACUACGAAAUCUGGAGAUCGGGCGUUCGACUCGCCCCCGGUAGAUUUUUUCCUCGAGCAA | ≤ 0.026 |
| CUCUCGGUAGCCAAGUUGGUUUACGGCGCAAGACUUUAAUUUAUCACUACGAAAUCUUGAGAUCGGGCGUUCGAGUCGCCCCCGGGAGAUUUUUUCCUCGAGCAA | 1.11 |
| CUCUCGGUAGCCAAGUUGGUUUACGGCGCAAGACUUUAAUUUAUCACUACGAAAUCUUGAGAUCGGGCGUUCGAUUCGCCCCCGGGAGAUUUUUUCCUCGAGCAA | 1.18 |
| CUCUCGGUAGCCAAGUUGGUUUACGGCGCAAGAGUUUAAUUUAUCACUACGAAAUUUUGAGAUCGGGCGUUCGACUCGCCCCCGGGAGAUUUUUUCCUCGAGCAA | ≤ 0.026 |
| CUCUCGGUAGCCAAGUUGGUUUACGGCGCAAGACUUUAAUUUAUCACUACGAAAUCUUGAGAUCGGGCGUUCGACUCGCCUCCGGGAGAUUUUUUCCUCGAGCAA | 0.2 |
| CUCUCGGUAGCCAAGUUGGUUUACGACGCUAGACUUUAAUUUAUCACUACGAAAUCUUGAGAUCGGGCGUUCGACUCGCGGCCGGGAGAUUUUUUCCUCGAGCAA | ≤ 0.026 |
| CUCUCGGUAGCCAAGUUGGUUUACGGCGCAAGACUUUAAUUUAUCACUACGAAAUCUUGAGAUCGGGCGAUCGACUCGCCCCCGGGAGAUUUUUUCCUCGAGCAA | ≤ 0.026 |
| CUCUCGGUAGCCAAGUUGGUUUACGGCGCAAGACUUUAAUUUAUCACUACGAAAUCUUGAGAUCGGGCGUUCCACUCGCCCCCCGGAGAUUUUUUCCUCGAGCAA | ≤ 0.026 |
| CUCUCGGUAGCCAAGUUGGUUUACGGCGCAAGACUUUAAUUUAUCACUACGAAAUCUUGAGAUCGGGCGUUCGACUCGCCCCCGGGAGCUUUUUUCCUCGAGCAA | 0.0925 |
| CUCUCGGUAGCCAAGUUGGUUUACGGCGCUAGACUUUAAUUUAUCACUACGAACUCUGGAGAUCGGGCGUUCGAAUCGCCCCCGGGAGAUUUUUUCCUCGAGCAA | 0.783 |
